The test system of this assay is Human alphaherpesvirus 1. Kind of assay: Antiviral activity against herpes simplex virus type 1 (HSV-1) determined in baby hamster kidney cells. The assay is classed as functional. The essentials: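 Microplaque reduction with HSV-1 strain S3. Serial 0.5 log virus dilutions were inoculated onto baby hamster kidney cell monolayers in microtiter plates for infectivity end-point titration. Compound was present in the overlay (Dulbecco-modified Eagle MEM, 10% donor calf serum, 0.5% carboxymethylcellulose). MIC was the lowest concentration that cut the virus infectivity end point by at least 1 log versus the untreated control.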

Where [1] appears, read: Human alphaherpesvirus 1, read-out: MIC.

Converted amounts (≈) assume the structure as drawn.

In the case of `C/C=C/c1cn([C@H]2C[C@H](O)[C@@H](CO)O2)c(=O)nc1N`, under setting [1], the MIC was 50 µg/mL (≈ 187 µM). Turning to `C/C=C(/C)c1cn([C@H]2C[C@H](O)[C@@H](CO)O2)c(=O)[nH]c1=O`, under setting [1], the MIC was above 100 µg/mL. The same measure, in the same setting: to `C/C=C\c1cn([C@H]2C[C@H](O)[C@@H](CO)O2)c(=O)[nH]c1=O` belongs 100 µg/mL (≈ 373 µM); to `C/C=C/Cc1cn([C@H]2C[C@H](O)[C@@H](CO)O2)c(=O)[nH]c1=O.C/C=C\Cc1cn([C@H]2C[C@H](O)[C@@H](CO)O2)c(=O)[nH]c1=O`, 10 µg/mL. For `O=c1[nH]c(=O)n([C@H]2C[C@H](O)[C@@H](CO)O2)cc1C=C(Br)Br`, under setting [1], the MIC stood at 0.1 µg/mL (≈ 0.243 µM).

Take `C/C=C(\C)c1cn([C@H]2C[C@H](O)[C@@H](CO)O2)c(=O)[nH]c1=O`: the MIC under setting [1] was determined as 50 µg/mL (≈ 177 µM). For the molecule `C/C(=C\Br)c1cn([C@H]2C[C@H](O)[C@@H](CO)O2)c(=O)[nH]c1=O`, the MIC under setting [1] was determined as 0.1 µg/mL (≈ 0.288 µM). Turning to `C=C(Cl)Cc1cn([C@H]2C[C@H](O)[C@@H](CO)O2)c(=O)[nH]c1=O`, the MIC under setting [1] was determined as 50 µg/mL (≈ 165 µM). With `CCCCc1cn([C@H]2C[C@H](O)[C@@H](CO)O2)c(=O)[nH]c1=O`, under setting [1], the MIC came out at 10 µg/mL (≈ 35.2 µM). With `N#C/C=C/c1cn([C@H]2C[C@H](O)[C@@H](CO)O2)c(=O)[nH]c1=O`, the MIC under setting [1] is above 25 µg/mL. Same read-out and setting: the value for `COC(=O)/C=C/c1cn([C@H]2C[C@H](O)[C@@H](CO)O2)c(=O)[nH]c1=O` was 10 µg/mL (≈ 32 µM); that for `CC(C)(C)/C=C/c1cn([C@H]2C[C@H](O)[C@@H](CO)O2)c(=O)[nH]c1=O` was above 10 µg/mL; that for `CCCC/C=C/c1cn([C@H]2C[C@H](O)[C@@H](CO)O2)c(=O)[nH]c1=O` was above 100 µg/mL. For the molecule `C/C=C\c1cn([C@H]2C[C@H](O)[C@@H](CO)O2)c(=O)nc1N`, the MIC under setting [1] is above 100 µg/mL. On the same count and under the same terms, the value for `CC/C=C/c1cn([C@H]2C[C@H](O)[C@@H](CO)O2)c(=O)[nH]c1=O` was 0.5 µg/mL (≈ 1.77 µM); that for `CCC#Cc1cn([C@H]2C[C@H](O)[C@@H](CO)O2)c(=O)[nH]c1=O` was 10 µg/mL (≈ 35.7 µM).

Regarding `C/C=C/c1cn([C@H]2C[C@H](O)[C@@H](CO)O2)c(=O)[nH]c1=O`, the MIC under setting [1] is 0.5 µg/mL (≈ 1.86 µM).

For `O=c1[nH]c(=O)n([C@H]2C[C@H](O)[C@@H](CO)O2)cc1/C=C/Br` (stereo in doubt; 2) [BRIVUDINE], the MIC was determined as 0.005 µg/mL (≈ 0.015 µM). As to `C/C(=C\Cl)c1cn([C@H]2C[C@H](O)[C@@H](CO)O2)c(=O)[nH]c1=O`, the MIC under setting [1] is above 100 µg/mL. With `CCC/C=C/c1cn([C@H]2C[C@H](O)[C@@H](CO)O2)c(=O)[nH]c1=O`, the MIC under setting [1] was above 100 µg/mL. Still for that read-out and setting: to `C/C(Br)=C/c1cn([C@H]2C[C@H](O)[C@@H](CO)O2)c(=O)[nH]c1=O.C/C(Br)=C\c1cn([C@H]2C[C@H](O)[C@@H](CO)O2)c(=O)[nH]c1=O` belongs 1 µg/mL.

Consider `CS/C=C/c1cn([C@H]2C[C@H](O)[C@@H](CO)O2)c(=O)[nH]c1=O`, for which the MIC under setting [1] worked out at 0.5 µg/mL (≈ 1.66 µM). On to `CC(C)=Cc1cn([C@H]2C[C@H](O)[C@@H](CO)O2)c(=O)[nH]c1=O`, for which, under setting [1], the MIC was above 50 µg/mL.

Turning to `C/C=C/c1cn([C@H]2C[C@H](O)[C@@H](CO)O2)c(=O)[nH]c1=S`, under setting [1], the MIC is 100 µg/mL (≈ 352 µM). For `CC#Cc1cn([C@H]2C[C@H](O)[C@@H](CO)O2)c(=O)[nH]c1=O`, under setting [1], the MIC stood at 1 µg/mL (≈ 3.76 µM). The same measure, in the same setting: the value for `COC(=O)/C(C)=C/c1cn([C@H]2C[C@H](O)[C@@H](CO)O2)c(=O)[nH]c1=O` was above 100 µg/mL. The same measure, in the same setting: the value for `COC(=O)/C=C(\C)c1cn([C@H]2C[C@H](O)[C@@H](CO)O2)c(=O)[nH]c1=O` was above 100 µg/mL; that for `C=CCc1cn([C@H]2C[C@H](O)[C@@H](CO)O2)c(=O)[nH]c1=O` was 100 µg/mL (≈ 373 µM). Consider `O=c1[nH]c(=O)n([C@H]2C[C@H](O)[C@@H](CO)O2)cc1/C=C/Br` (stereo in doubt; 4) [BRIVUDINE], for which the MIC is 0.1 µg/mL (≈ 0.3 µM).

Turning to `COC(=O)/C=C/C=C/c1cn([C@H]2C[C@H](O)[C@@H](CO)O2)c(=O)[nH]c1=O`, the MIC under setting [1] was above 100 µg/mL.

The record behind these values is ChEMBL document CHEMBL1122499, “Structural requirements of olefinic 5-substituted deoxyuridines for antiherpes activity” (1983).
